Measured values as given in ChEMBL document CHEMBL4765454, “Betulinic acid derived amides are highly cytotoxic, apoptotic and selective” (Eur J Med Chem, 2020).
Active and inactive are the calls of the source. No cut-off for these calls is given here.

Legend:
A-375 [1] = experiment: Cytotoxicity against human A-375 cells assessed as reduction in cell viability incubated for 72 hrs by SRB assay; type: functional, cell-based; settings: Homo sapiens, A-375, 72 h; read-out: EC50
HT-29 = experiment: Cytotoxicity against human HT-29 cells assessed as reduction in cell viability incubated for 72 hrs by SRB assay; type: functional, cell-based; settings: Homo sapiens, HT-29, 72 h; read-out: EC50
MCF7 = experiment: Cytotoxicity against human MCF7 cells assessed as reduction in cell viability incubated for 72 hrs by SRB assay; type: functional, cell-based; settings: Homo sapiens, MCF7, 72 h; read-out: EC50
A2780 = experiment: Cytotoxicity against human A2780 cells assessed as reduction in cell viability incubated for 72 hrs by SRB assay; type: functional, cell-based; settings: Homo sapiens, A2780, 72 h; read-out: EC50
FaDu = experiment: Cytotoxicity against human FaDu cells assessed as reduction in cell viability incubated for 72 hrs by SRB assay; type: functional, cell-based; settings: Homo sapiens, FaDu, 72 h; read-out: EC50
NIH3T3 = experiment: Cytotoxicity against mouse NIH3T3 cells assessed as reduction in cell viability incubated for 72 hrs by SRB assay; type: cell-based; settings: Mus musculus, NIH3T3, 72 h; read-out: EC50
[2] = Selectivity ratio of EC50 for mouse NIH3T3 cells to EC50 for human HT-29 cells; type: toxicity; settings: NIH3T3 cells versus HT-29 cells, read-out: Ratio EC50
[3] = Selectivity ratio of EC50 for mouse NIH3T3 cells to EC50 for human MCF7 cells; type: toxicity; settings: NIH3T3 cells versus MCF7 cells, read-out: Ratio EC50
[4] = Selectivity ratio of EC50 for mouse NIH3T3 cells to EC50 for human A2780 cells; type: toxicity; settings: NIH3T3 cells versus A2780 cells, read-out: Ratio EC50
[5] = Selectivity ratio of EC50 for mouse NIH3T3 cells to EC50 for human FaDu cells
A-375 [6] = experiment: Induction of apoptosis in human A375 cells assessed as necrotic cells at 3 uM measured after 24 hrs by Annexin V-FITC/propidium iodide staining based flow cytometry (reference value: 0.331%); type: functional
A-375 [7] = experiment: Induction of apoptosis in human A375 cells assessed as late apoptotic cells at 3 uM measured after 24 hrs by Annexin V-FITC/propidium iodide staining based flow cytometry (reference value: 7.352%); type: functional
A-375 [8] = experiment: Induction of apoptosis in human A375 cells assessed as viable cells at 3 uM measured after 24 hrs by Annexin V-FITC/propidium iodide staining based flow cytometry (reference value: 90.123%); type: functional; settings: read-out: Activity
A-375 [9] = experiment: Induction of apoptosis in human A375 cells assessed as early apoptotic cells at 3 uM measured after 24 hrs by Annexin V-FITC/propidium iodide staining based flow cytometry (reference value: 2.194%); type: functional
A-375 [10] = experiment: Induction of apoptosis in human A375 cells assessed as necrotic cells at 3 uM measured after 48 hrs by Annexin V-FITC/propidium iodide staining based flow cytometry (reference value: 0.547%); type: functional
A-375 [11] = experiment: Induction of apoptosis in human A375 cells assessed as late apoptotic cells at 3 uM measured after 48 hrs by Annexin V-FITC/propidium iodide staining based flow cytometry (reference value: 5.108%); type: functional
A-375 [12] = experiment: Induction of apoptosis in human A375 cells assessed as viable cells at 3 uM measured after 48 hrs by Annexin V-FITC/propidium iodide staining based flow cytometry (reference value: 92.723%); type: functional; settings: read-out: Activity
A-375 [13] = experiment: Induction of apoptosis in human A375 cells assessed as early apoptotic cells at 3 uM measured after 48 hrs by Annexin V-FITC/propidium iodide staining based flow cytometry (reference value: 1.622%); type: functional
A-375 [14] = experiment: Induction of apoptosis in human A375 cells at 3 uM measured after 24 hrs by microscopic analysis; type: functional, cell-based
Procedure, shortened: (§1)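 A375 cells treated at 3.0, 4.8 or 6.2 µM and inspected by light microscopy after 24 h or 48 h. Cell number and morphology were scored for apoptotic features: shrinkage, strangulation and blebbing.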

A-375 [15] = experiment: Induction of apoptosis in human A375 cells assessed as cell shrinkage at 3 uM measured after 48 hrs by microscopic analysis; type: functional, cell-based; procedure, shortened: as §1
A-375 [16] = experiment: Induction of apoptosis in human A375 cells assessed as strangulation at 3 uM measured after 48 hrs by microscopic analysis; type: functional, cell-based; procedure, shortened: as §1
A-375 [17] = experiment: Induction of apoptosis in human A375 cells assessed as blebbing at 3 uM measured after 48 hrs by microscopic analysis; type: functional, cell-based; procedure, shortened: as §1
A-375 [18] = experiment: Cell cycle arrest in human A375 cells assessed as accumulation at subG1 phase measured after 24 hrs by propidium iodide staining based flow cytometry (reference value: 0.46%); type: functional
A-375 [19] = experiment: Cell cycle arrest in human A375 cells assessed as accumulation at G1 phase measured after 24 hrs by propidium iodide staining based flow cytometry (reference value: 44.59%); type: functional
A-375 [20] = experiment: Cell cycle arrest in human A375 cells assessed as accumulation at S phase measured after 24 hrs by propidium iodide staining based flow cytometry (reference value: 47.46%); type: functional
A-375 [21] = experiment: Cell cycle arrest in human A375 cells assessed as accumulation at G2/M phase measured after 24 hrs by propidium iodide staining based flow cytometry (reference value: 7.48%); type: functional
A-375 [22] = experiment: Cell cycle arrest in human A375 cells assessed as accumulation at subG1 phase measured after 48 hrs by propidium iodide staining based flow cytometry (reference value: 0.57%); type: functional
A-375 [23] = experiment: Cell cycle arrest in human A375 cells assessed as accumulation at G1 phase measured after 48 hrs by propidium iodide staining based flow cytometry (reference value: 57.3%); type: functional
A-375 [24] = experiment: Cell cycle arrest in human A375 cells assessed as accumulation at S phase measured after 48 hrs by propidium iodide staining based flow cytometry (reference value: 31.3%); type: functional
A-375 [25] = experiment: Cell cycle arrest in human A375 cells assessed as accumulation at G2/M phase measured after 48 hrs by propidium iodide staining based flow cytometry (reference value: 10.83%); type: functional
A-375 [26] = experiment: Induction of apoptosis in human A375 cells assessed as necrotic cells at 6.2 uM measured after 24 hrs by Annexin V-FITC/propidium iodide staining based flow cytometry (reference value: 0.331%); type: functional
A-375 [27] = experiment: Induction of apoptosis in human A375 cells assessed as late apoptotic cells at 6.2 uM measured after 24 hrs by Annexin V-FITC/propidium iodide staining based flow cytometry (reference value: 7.352%); type: functional
A-375 [28] = experiment: Induction of apoptosis in human A375 cells assessed as viable cells at 6.2 uM measured after 24 hrs by Annexin V-FITC/propidium iodide staining based flow cytometry (reference value: 90.123%); type: functional; settings: read-out: Activity
A-375 [29] = experiment: Induction of apoptosis in human A375 cells assessed as early apoptotic cells at 6.2 uM measured after 24 hrs by Annexin V-FITC/propidium iodide staining based flow cytometry (reference value: 2.194%); type: functional
A-375 [30] = experiment: Induction of apoptosis in human A375 cells assessed as necrotic cells at 6.2 uM measured after 48 hrs by Annexin V-FITC/propidium iodide staining based flow cytometry (reference value: 0.547%); type: functional
A-375 [31] = experiment: Induction of apoptosis in human A375 cells assessed as late apoptotic cells at 6.2 uM measured after 48 hrs by Annexin V-FITC/propidium iodide staining based flow cytometry (reference value: 5.108%); type: functional
A-375 [32] = experiment: Induction of apoptosis in human A375 cells assessed as viable cells at 6.2 uM measured after 48 hrs by Annexin V-FITC/propidium iodide staining based flow cytometry (reference value: 92.723%); type: functional; settings: read-out: Activity
A-375 [33] = experiment: Induction of apoptosis in human A375 cells assessed as early apoptotic cells at 6.2 uM measured after 48 hrs by Annexin V-FITC/propidium iodide staining based flow cytometry (reference value: 1.622%); type: functional
A-375 [34] = experiment: Induction of apoptosis in human A375 cells at 6.2 uM measured after 24 hrs by microscopic analysis; type: functional, cell-based; procedure, shortened: as §1
A-375 [35] = experiment: Induction of apoptosis in human A375 cells assessed as cell shrinkage at 6.2 uM measured after 48 hrs by microscopic analysis; type: functional, cell-based; procedure, shortened: as §1
A-375 [36] = experiment: Induction of apoptosis in human A375 cells assessed as strangulation at 6.2 uM measured after 48 hrs by microscopic analysis; type: functional, cell-based; procedure, shortened: as §1
A-375 [37] = experiment: Induction of apoptosis in human A375 cells assessed as blebbing at 6.2 uM measured after 48 hrs by microscopic analysis; type: functional, cell-based; procedure, shortened: as §1

Row | Compound | EC50 (A-375 [1]) | EC50 (HT-29) | EC50 (MCF7) | EC50 (A2780) | EC50 (FaDu) | EC50 (NIH3T3) | selectivity ratio [2] | selectivity ratio [3] | selectivity ratio [4] | Ratio EC50 [5] | Activity (A-375 [18]) | Activity (A-375 [19]) | Activity (A-375 [20]) | Activity (A-375 [21]) | Activity (A-375 [22]) | Activity (A-375 [23]) | Activity (A-375 [24]) | Activity (A-375 [25]) | also measured
1 | C=C(C)[C@@H]1CC[C@]2(C(=O)Nc3cncc4ccccc34)CC[C@]3(C)[C@H](CC[C@@H]4[C@@]5(C)CC[C@H](OC(C)=O)C(C)(C)[C@@H]5CC[C@]43C)[C@@H]12 | 1480 nM | > 30 µM | 4.65 µM | 2.16 µM | 2.26 µM | > 135 µM | 4.5 | 29 | 62.5 | 59.7 | 2.38% | 61.06% | 36.56% | 0% | 23.32% | 41.85% | 34.84% | 0% | Activity (A-375 [6]): 0.351%; Activity (A-375 [7]): 9.649%; viability at 3 µM (A-375 [8]): 83.5%; Activity (A-375 [9]): 8.551%; Activity (A-375 [10]): 1.115%; Activity (A-375 [11]): 21.382%; viability at 3 µM (A-375 [12]): 33.2%; Activity (A-375 [13]): 44.309%; Activity (A-375 [14]): Active; Activity (A-375 [15]): Active; Activity (A-375 [16]): Active; Activity (A-375 [17]): Active
2 | C=C(C)[C@@H]1CC[C@]2(C(=O)NCc3ccccc3)CC[C@]3(C)[C@H](CC[C@@H]4[C@@]5(C)C[C@H](OC(C)=O)[C@H](OC(C)=O)C(C)(C)[C@@H]5CC[C@]43C)[C@@H]12 | 3140 nM | 20.7 µM | 11.3 µM | 4.42 µM | 5.4 µM | > 70 µM | 3.4 | 6.2 | 15.8 | 13 | 5.98% | 63.76% | 30.27% | 0% | 25.69% | 52.38% | 21.92% | 0% | Activity (A-375 [26]): 0.667%; Activity (A-375 [27]): 7.93%; viability at 6.2 µM (A-375 [28]): 81.9%; Activity (A-375 [29]): 9.546%; Activity (A-375 [30]): 1.449%; Activity (A-375 [31]): 20.078%; viability at 6.2 µM (A-375 [32]): 34.3%; Activity (A-375 [33]): 44.187%; Activity (A-375 [34]): Active; Activity (A-375 [35]): Active; Activity (A-375 [36]): Active; Activity (A-375 [37]): Active
